In ChEMBL document CHEMBL3877264, “Quinolidene-rhodanine conjugates: Facile synthesis and biological evaluation” (Eur J Med Chem, 2017):
Converted amounts (≈) assume the structure as drawn.

Assays:
[1] = tested on: Mycobacterium tuberculosis; test: Growth inhibition of Mycobacterium tuberculosis H37Ra ATCC 25177 at dormant stage measured after 12 days by XTT dye based two fold dilution method; type: functional; details: H37Ra ATCC 25177, 288 h
How it was run: (§1)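 MTB H37Ra was grown in Dubos medium, then exposed in Mycobacterium pheli minimal medium (pH 6.6) to compounds dissolved in DMSO. The assay ended on day 8 (active) or day 12 (dormant). Viable cells were measured by XTT reduction menadione assay at 470 nm, blank-corrected, relative to vehicle control. Triplicates were expressed as mean ± SD. MIC came from dose-response curves.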

[2] = tested on: Mycobacterium tuberculosis; test: Growth inhibition of Mycobacterium bovis BCG ATCC 35743 at dormant stage at 3 ug/ml measured after 12 days by nitrate reductase dye based two fold dilution method relative to control; type: functional; details: BCG str. ATCC 35743, 288 h, read-out: GI
How it was run: (§2)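 M. bovis BCG was grown in Dubos medium and assayed in Mycobacterium pheli minimal medium (pH 6.6), with compounds from DMSO stocks. Incubation lasted 8 days for active and 12 days for dormant cultures. Viability was read by nitrate reductase at 540 nm against cell-free blanks, with vehicle set as 100% growth. Primary screen was at 30, 10 and 3 µg/ml, in triplicate, mean ± SD. MIC was taken from dose-response curves.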

[3] = tested on: Mycobacterium tuberculosis; test: Growth inhibition of Mycobacterium tuberculosis H37Ra ATCC 25177 at dormant stage at 3.13 ug/ml measured after 12 days by XTT dye based two fold dilution method relative to control; type: functional; details: H37Ra ATCC 25177, 288 h, read-out: GI; how it was run: as §1
Bacillus subtilis = test: Growth inhibition of Bacillus subtilis NCIM 2079 at 30 ug/ml measured after 12 hrs relative to control; type: functional; details: NCIM 2079, 12 h, read-out: GI
How it was run: (§3)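 Bacteria grown in LB at 37 °C and 180 rpm to OD 1. Compounds added to wells, then 0.1% inoculum of 1 OD culture (620 nm). Growth read as OD at 620 nm after 8 h for gram-negative and after 12 h for gram-positive strains.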

[4] = Cytotoxicity against primary HUVEC measured after 48 hrs by MTT assay; type: toxicity, cell-based; details: human
[5] = tested on: Mycobacterium tuberculosis; test: Growth inhibition of Mycobacterium bovis BCG ATCC 35743 at active stage at 0.78 ug/ml measured after 8 days by nitrate reductase dye based two fold dilution method relative to control; type: functional; details: BCG str. ATCC 35743, 192 h, read-out: GI; how it was run: as §2
Candida albicans = test: Antifungal activity against Candida albicans NCIM 3471 by standard agar method; type: functional
How it was run: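 MICs determined by standard agar method; DMSO as solvent control.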

[6] = tested on: Mycobacterium tuberculosis; test: Growth inhibition of Mycobacterium tuberculosis H37Ra ATCC 25177 at active stage at 25 ug/ml measured after 8 days by XTT dye based two fold dilution method relative to control; type: functional; details: H37Ra ATCC 25177, 192 h, read-out: GI; how it was run: as §1
[7] = Cytotoxicity against human THP1 cells measured after 48 hrs by MTT assay; type: toxicity, cell-based, THP-1
How it was run: (§4)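 MTT assay with 48 h compound exposure. THP-1 macrophages made by 24 h PMA treatment. Each concentration tested in triplicate in one experiment. % cytotoxicity = (control−test)/(control−blank)×100, with control = cells + DMSO and blank = medium without cells. IC50 from % survival versus concentration plots.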

[8] = tested on: Mycobacterium tuberculosis; test: Growth inhibition of Mycobacterium tuberculosis H37Ra ATCC 25177 at active stage at 50 ug/ml measured after 8 days by XTT dye based two fold dilution method relative to control; type: functional; details: H37Ra ATCC 25177, 192 h, read-out: GI; how it was run: as §1
[9] = tested on: Mycobacterium tuberculosis; test: Growth inhibition of Mycobacterium tuberculosis H37Ra ATCC 25177 at active stage at 100 ug/ml measured after 8 days by XTT dye based two fold dilution method relative to control; type: functional; details: H37Ra ATCC 25177, 192 h, read-out: GI; how it was run: as §1
[10] = Cytotoxicity against human HeLa cells at 100 ug/ml assessed as growth inhibition measured after 48 hrs by MTT assay relative to control; type: toxicity, cell-based; details: read-out: GI
Escherichia coli [11] = test: Growth inhibition of Escherichia coli NCIM 2688 at 3 ug/ml measured after 8 hrs relative to control; type: functional; details: NCIM 2688, 8 h, read-out: GI; how it was run: as §3
[12] = tested on: Mycobacterium tuberculosis; test: Growth inhibition of Mycobacterium tuberculosis H37Ra ATCC 25177 at dormant stage at 50 ug/ml measured after 12 days by XTT dye based two fold dilution method relative to control; type: functional; details: H37Ra ATCC 25177, 288 h, read-out: GI; how it was run: as §1
[13] = tested on: Mycobacterium tuberculosis; test: Growth inhibition of Mycobacterium bovis BCG ATCC 35743 at dormant stage at 100 ug/ml measured after 12 days by nitrate reductase dye based two fold dilution method relative to control; type: functional; details: BCG str. ATCC 35743, 288 h, read-out: GI; how it was run: as §2
[14] = tested on: Mycobacterium tuberculosis; test: Growth inhibition of Mycobacterium bovis BCG ATCC 35743 at dormant stage at 1.56 ug/ml measured after 12 days by nitrate reductase dye based two fold dilution method relative to control; type: functional; details: BCG str. ATCC 35743, 288 h, read-out: GI; how it was run: as §2
[15] = tested on: Mycobacterium tuberculosis; test: Growth inhibition of Mycobacterium bovis BCG ATCC 35743 at active stage at 1.56 ug/ml measured after 8 days by nitrate reductase dye based two fold dilution method relative to control; type: functional; details: BCG str. ATCC 35743, 192 h, read-out: GI; how it was run: as §2
[16] = tested on: Mycobacterium tuberculosis; test: Growth inhibition of Mycobacterium bovis BCG ATCC 35743 at active stage at 25 ug/ml measured after 8 days by nitrate reductase dye based two fold dilution method relative to control; type: functional; details: BCG str. ATCC 35743, 192 h, read-out: GI; how it was run: as §2
Staphylococcus aureus = test: Growth inhibition of Staphylococcus aureus NCIM 2010 at 30 ug/ml measured after 12 hrs relative to control; type: functional; details: NCIM 2010, 12 h, read-out: GI; how it was run: as §3
[17] = Cytotoxicity against […]-differentiated human THP1 cells measured after 48 hrs by MTT assay; type: toxicity, cell-based, THP-1; how it was run: as §4
Escherichia coli [18] = test: Growth inhibition of Escherichia coli NCIM 2688 at 10 ug/ml measured after 8 hrs relative to control; type: functional; details: NCIM 2688, 8 h, read-out: GI; how it was run: as §3
[19] = tested on: Mycobacterium tuberculosis; test: Growth inhibition of Mycobacterium tuberculosis H37Ra ATCC 25177 at active stage at 0.78 ug/ml measured after 8 days by XTT dye based two fold dilution method relative to control; type: functional; details: H37Ra ATCC 25177, 192 h, read-out: GI; how it was run: as §1
[20] = tested on: Mycobacterium tuberculosis; test: Growth inhibition of Mycobacterium bovis BCG ATCC 35743 at active stage measured after 8 days by nitrate reductase dye based two fold dilution method; type: functional; details: BCG str. ATCC 35743, 192 h; how it was run: as §2
[21] = tested on: Mycobacterium tuberculosis; test: Growth inhibition of Mycobacterium bovis BCG ATCC 35743 at dormant stage measured after 12 days by nitrate reductase dye based two fold dilution method; type: functional; details: BCG str. ATCC 35743, 288 h; how it was run: as §2
[22] = Selectivity index, ratio of GI50 for human PANC1 cells to MIC for Mycobacterium tuberculosis H37Ra ATCC 25177 at dormant stage; type: toxicity, cell-based, PANC-1; details: read-out: Selectivity Index
How it was run: (§5)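 SI is the cell-line GI50 divided by the dormant-stage mycobacterial MIC. […] THP-1 macrophages were PMA-differentiated for 24 h.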

[23] = Selectivity index, ratio of GI50 for HUVEC to MIC for Mycobacterium tuberculosis H37Ra ATCC 25177 at dormant stage
[24] = Selectivity index, ratio of GI50 for human A549 cells to MIC for Mycobacterium tuberculosis H37Ra ATCC 25177 at dormant stage; type: toxicity, cell-based; details: read-out: Selectivity Index; how it was run: as §5
[25] = Selectivity index, ratio of GI50 for […]-differentiated human THP1 cells to MIC for Mycobacterium tuberculosis H37Ra ATCC 25177 at dormant stage; type: toxicity, cell-based, THP-1; details: read-out: Selectivity Index; how it was run: as §5

| SMILES | IC50 [1] [µg/mL] | IC90 [1] [µg/mL] | inhibition of growth at 3 µg/mL [2] [%] | inhibition of growth at 3.13 µg/mL [3] [%] | inhibition of growth at 30 µg/mL (Bacillus subtilis) [%] | GI50 at 48 h [4] [µg/mL] | MIC (Candida albicans) [µg/mL] | inhibition of growth at 25 µg/mL [6] [%] | GI50 at 48 h [7] [µg/mL] | inhibition of growth at 50 µg/mL [8] [%] | inhibition of growth at 100 µg/mL [9] [%] | inhibition at 48 h, 100 ug/ml [10] [%] | inhibition of growth at 3 µg/mL (Escherichia coli [11]) [%] | inhibition of growth at 50 µg/mL [12] [%] | inhibition of growth at 100 µg/mL [13] [%] | inhibition of growth at 1.56 µg/mL [14] [%] | inhibition of growth at 30 µg/mL (Staphylococcus aureus) [%] | GI50 at 48 h [17] [µg/mL] | inhibition of growth at 10 µg/mL (Escherichia coli [18]) [%] | inhibition of growth at 0.78 µg/mL [19] [%] | further results |
| --- | --- | --- | --- | --- | --- | --- | --- | --- | --- | --- | --- | --- | --- | --- | --- | --- | --- | --- | --- | --- | --- |
| COc1ccc2cc(/C=C3\SC(=S)NC3=O)c(Cl)nc2c1 | 10 (≈ 29.7 µM) | > 30 | -7.94 | 36.4 | 8.36 | > 100 | 50 (≈ 148 µM) | 109 | > 100 | 102 | 96.4 | 30.1 | 26.4 | 104 | 99 | -29.2 | -23.5 | > 100 | 39.4 | 16.8 | inhibition of growth at 0.78 µg/mL [5]: -60.1%; inhibition of growth at 1.56 µg/mL [15]: -36.6%; inhibition of growth at 25 µg/mL [16]: 98.4%; IC50 [20]: 1.7 µg/mL (≈ 5.05 µM); IC90 [20]: 2.9 µg/mL (≈ 8.61 µM) |
| O=C(O)CN1C(=O)/C(=C/c2cc3cc(F)ccc3nc2Cl)SC1=S | > 30 | > 30 | 23.9 | 9.18 | -5.15 | > 100 | 50 (≈ 131 µM) | 10.4 | > 100 | 82.8 | 100 | 9.01 | -2.27 | 83.2 | 98.2 | 99.4 | -19 | > 100 | -8.65 | -48.2 | IC50 [21]: > 30 µg/mL; IC90 [21]: > 30 µg/mL; IC50 [20]: > 30 µg/mL; IC90 [20]: > 30 µg/mL |
| Cc1cccc2cc(/C=C3\SC(=S)NC3=O)c(Cl)nc12 | 7.6 (≈ 23.7 µM) | 12.9 (≈ 40.2 µM) | -6.23 | -0.35 | 6.66 | > 100 | 200 (≈ 623 µM) | 105 | > 100 | 102 | 113 | 32.1 | 26.2 | 99.8 | 95 | -20.5 | 12.6 | > 100 | 27.5 | 20.1 | selectivity ratio [22]: 7.8; Selectivity Index [23]: 7.8; inhibition of growth at 0.78 µg/mL [5]: -28.7%; selectivity ratio [24]: 7.8; IC50 [21]: 5.1 µg/mL (≈ 15.9 µM); IC90 [21]: 9.5 µg/mL (≈ 29.6 µM); inhibition of growth at 1.56 µg/mL [15]: -33.4%; inhibition of growth at 25 µg/mL [16]: 99.3%; IC50 [20]: 3.7 µg/mL (≈ 11.5 µM); IC90 [20]: 6.5 µg/mL (≈ 20.3 µM); selectivity ratio [25]: 7.8 |
